Measured values of several laboratories.
Lines come from different studies, so protocols differ.
Target: Phosphatidylinositol 4-phosphate 5-kinase type-1 gamma (PIP5K1C, Homo sapiens, UniProt O60331)

C[C@@]1(Cc2ccc(C#N)cc2)C(=O)N(c2cc(Cl)cc(Cl)c2)c2ncc(C(=O)NC3(c4nc(C5CCC5)no4)CC3)n21 — remaining binding (cell-free assay; competition with immobilised ligand; 1 µM): 100%
CNC(=O)[C@@H]1CC[C@@H](n2c(-c3ccc4cnccc4c3)nc3ccc(C(=O)NCc4cccc(C(N)=O)c4)cc32)C1 — remaining binding (binding; competition with immobilised ligand; 1 µM): 80%
O=C(O)c1cc(-c2ccc(C3CCNCC3)cc2)c2ccc(-c3ccc(C(F)(F)F)cc3)cc2c1 — remaining binding (cell-free assay; competition with immobilised ligand; 1 µM): 100%
COc1ccnn2ncc(-c3ccnc(N(C)C)n3)c12 — remaining binding (binding; 1 µM): 97%
O=C(NCC1CCOCC1)c1n[nH]cc1NC(=O)c1c(F)cccc1F — remaining binding (binding; competition with immobilised ligand; 1 µM): 55%
CN(C(=O)c1ccccc1)c1cc(N(C)c2ccc3c(c2)CCc2ccc(C(=O)NCCN4CCOCC4)cc2C3=O)ccc1F — remaining binding (cell-free assay; competition with immobilised ligand; 1 µM): 80%
C[C@@H]1CCN(c2nccc(-c3cnn4ncccc34)n2)C1 — remaining binding (binding; 1 µM): 99%
COc1ncc2cc3ccccc3nc2c1C#N — remaining binding (cell-free assay; competition with immobilised ligand; 5 µM): 89%
O=C(c1ccc(Nc2ncc(Cl)c(-c3cc4ccccc4s3)n2)cc1)N1CCC(N2CCCC2)CC1 — remaining binding (binding; competition with immobilised ligand; 1 µM): 53%
N[C@H]1CCN(c2nccc(-c3cnn4ncccc34)n2)C1 — remaining binding (binding; 1 µM): 63%
Cc1nc(C2CCN(C(=O)c3ccc(OC(F)(F)F)cc3N)CC2)c2ncc(N3CCN(C)CC3)cc2n1 — remaining binding (cell-free assay; competition with immobilised ligand; 1 µM): 94%
O=C(NCCCN1CCOCC1)c1ccc(Nc2nccc(-c3cc4ccccc4s3)n2)cc1 — remaining binding (binding; competition with immobilised ligand; 1 µM): 2.3%
COc1cnc(Nc2cccc(S(N)(=O)=O)c2)nc1N1CCN(c2ccccc2)CC1 — remaining binding (binding; competition with immobilised ligand; 1 µM): 100%
CCOCCn1cc(C(=O)Nc2ccc(-n3nc(-c4cccnc4)cc3C(F)(F)F)cn2)ccc1=O — remaining binding (cell-free assay; competition with immobilised ligand; 1 µM): 100%
F[C@@H]1CCN(c2nccc(-c3cnn4ncccc34)n2)C1 — remaining binding (binding; 1 µM): 100%
O=C(N[C@H]1CCCCC/C=C\C2C[C@@]2(C(=O)O)NC(=O)[C@@H]2C[C@@H](Oc3ccncc3)CN2C1=O)OC1CCCC1 (stereo partly drawn) — remaining binding (binding; competition with immobilised ligand; 1 µM): 100%
Nc1ncc2c(n1)-c1c([nH]c3ccc(C#CC4CC4)cc13)CCCC2 — remaining binding (binding; competition with immobilised ligand; 1 µM): 57%
CC1CCCN1c1nccc(-c2cnn3ncccc23)n1 (stereo not drawn) — remaining binding (binding; 1 µM): 74%
